Compound activity deposited in PubChem BioAssay by Sanford-Burnham Center for Chemical Genomics.
Only some compounds are listed: those with a hit (about 3.3% of all), similar ones and a draw of the others.
SENP7 block: inhibitors of human SENP7 protease; Q9BQF6; recombinant SENP7, Z-RLRGG-aminoluciferin luminescence, 40 min; inhibition, % at 5 µM; 1.5% of 330,000 active;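 active means inhibition above about 50% at the single test dose, limit read from the data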;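 further: plate controls were DMSO with enzyme for no effect and no enzyme buffer wells for full effect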
CendR NRP1 mod: NRP-1/CendR interaction modulation. FAM-RPARPAR peptide binding to NRP-1, fluorescence polarization. inhibition, % at 25 µM. 0.85% of 360,000 active. O14786;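 active means inhibition or corrected inhibition above about 18%, plus a signal ratio from 0.5 to 1.5, limit read from the data, passing the limit was not always enough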
SENP8 block-1: SENP8 (human) protease inhibition. Q96LD8. recombinant SENP8, Nedd8 substrate fluorescence. inhibition, % at 20 µM. 0.64% of 360,000 active; in the data active means inhibition mostly above about 40%, no sharp cut-off; inactive means mostly below about 27%
Target sequence (Q96LD8 whole entry, looked up): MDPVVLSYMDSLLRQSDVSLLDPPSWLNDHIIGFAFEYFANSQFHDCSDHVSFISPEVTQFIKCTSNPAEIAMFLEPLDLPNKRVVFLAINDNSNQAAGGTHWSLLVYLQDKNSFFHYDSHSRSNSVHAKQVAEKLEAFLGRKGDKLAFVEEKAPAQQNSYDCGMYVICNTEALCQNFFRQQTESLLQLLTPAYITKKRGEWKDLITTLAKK
SENP8 block-2: blocks the human protease SENP8 | Q96LD8 | purified SENP8, Z-RLRGG-aminoluciferin cleavage, luminescence | 1.2% of 330,000 active | AID 2540 | inhibition, % at 10 µM; in the data active means inhibition above about 50%
SENP6 block: SENP6 protease inhibition; inhibition, % at 10 µM; 1.8% of 330,000 active; Recombinant SENP6 catalytic domain, aminoluciferin luminescence;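 active means inhibition above about 50% at the single tested dose, limit read from the data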;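 further: plate controls were DMSO wells with enzyme for no effect and DMSO wells lacking enzyme for full effect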
SENP1 FRET inh: SENP1 (human) catalytic domain inhibition; AID 624204; Q9P0U3; inhibition, % at 10 µM; 0.21% of 360,000 active; recombinant SENP1 catalytic domain, CyPet-SUMO1-YPet FRET cleavage;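 active means inhibition at least 30% at 10 µM, raw YFP signal under a set limit, fluorescence ratio 0.5 to 1.5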;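 further: 0% = enzyme with DMSO and 100% = no enzyme wells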
Target sequence (Q9P0U3 419-644 limits assumed): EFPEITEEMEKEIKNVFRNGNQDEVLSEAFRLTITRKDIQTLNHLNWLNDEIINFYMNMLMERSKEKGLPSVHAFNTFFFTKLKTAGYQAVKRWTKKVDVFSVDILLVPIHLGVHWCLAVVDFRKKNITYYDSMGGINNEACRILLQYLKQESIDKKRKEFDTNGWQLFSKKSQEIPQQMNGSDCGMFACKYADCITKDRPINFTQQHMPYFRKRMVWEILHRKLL
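Compound: 10 µM single point, 0.5% DMSO; Test system: hSENP1 catalytic domain, recombinant; Timing: 50 min reaction at room temperature; Technique: FRET, CFP and YFP emission; Control set: no-enzyme wells low, DMSO-plus-enzyme wells high control.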
SENP1 inh conf: SENP1 (human) inhibition, single concentration confirmation; AID 651678; inhibition, % at 10 µM; recombinant SENP1, CyPet-SUMO1-YPet FRET cleavage; 34% of 520 active; shares compounds with SENP1 FRET inh; in the data active means inhibition mostly above about 35%, no sharp cut-off; inactive means mostly below about 32%;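 further: 0% = enzyme with DMSO and 100% = no enzyme control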
SENP1 kinetic: confirmation of human SENP1 SUMO protease inhibitors, kinetic; AID 651690; inhibition, % at 10 µM; recombinant SENP1, CyPet-SUMO1-YPet FRET kinetic cleavage; 26% of 520 active; shares compounds with SENP1 FRET inh; in the data active means inhibition mostly above about 32%, no sharp cut-off; inactive means mostly below about 29%;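 further: 0% = DMSO with enzyme and 100% = no enzyme substrate only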
* = called active by the depositor; x = no result shown.

SMILES	SENP7 block	CendR NRP1 mod	SENP8 block-1	SENP8 block-2	SENP6 block	SENP1 FRET inh	SENP1 inh conf	SENP1 kinetic
COc1ccc(CC(=O)N(C)c2ccccc2)cc1S(=O)(=O)N1CCOCC1	x	2	5	x	x	0	x	x
COc1ccccc1Cc1c(-c2ccc(Cl)cc2)nc2ccc(Br)cn12	x	-66	-39	x	x	42*	-3	1
Nc1ccc(C(=O)N(CCO)CCO)cc1	3	2	-5	1	0	-1	x	x
CN(C)[C@H]1CCN([C@@H]2CS(=O)(=O)N[C@H]2COCc2ccccc2)C1	x	-1	14	x	x	-8	x	x
CCCCOCCCNC(=O)C[C@@H]1C[C@@]2(C(=O)OCC)CCC=C2N(Cc2ccc(Cl)cc2Cl)C1=O	x	0	14	x	x	2	x	x
Cc1sc(-c2ccccn2)nc1OC(=O)c1ccc(F)cc1F	x	-4	-32	x	x	51*	50*	69*
O=[N+]([O-])c1ccc(Oc2cccc3cccnc23)c([N+](=O)[O-])c1	-2	-9	24	-8	-10	76*	25	16
C=C(C)COC(=O)c1ccccc1C(=O)OCC1(C)CO1 (configuration not stated)	x	13	13	x	x	2	x	x
O[C@H]1CN(CC2CCCCC2)[C@@H](c2ccccc2)C[C@@H]1n1cc(C2CC2)nn1	x	-10	0	x	x	0	x	x
O=C(CSc1cccc[n+]1[O-])Nc1cc(S(=O)(=O)N2CCOCC2)ccc1Cl	4	-14	14	-6	-4	0	x	x
N#Cc1ccccc1NC(=O)C1CCCO1 (configuration not stated)	x	-3	10	x	x	3	x	x
CN(C)CCN1C(=O)C(O)=C(C(=O)c2cc3ccccc3o2)C1c1ccc(N(C)C)cc1 (configuration not stated)	-9	-33	-2	-1	-19	31*	8	-5
C/C(=N/N=C(\C)c1ccccc1O)c1ccccc1O	47	-36	29	-9	-1	68	x	x
NC(N)=NCCCS(=O)(=O)Nc1ccc(Nc2c3ccccc3nc3cc([N+](=O)[O-])ccc23)cc1	x	16	25	x	x	51*	35	6
N=c1occ(C(=O)c2cc(F)ccc2O)cc1C(=O)NC1CCCCC1	0	0	-12	5	-7	30*	6	13
CC(C)CC(=O)Nc1ncc([N+](=O)[O-])s1	4	-4	36	-7	-4	-7	x	x
COCCCN1C(=O)C(CC(=O)NC2CC2)CC(C(=O)N(C(C)C)C(C)C)=C1C (configuration not stated)	x	2	8	x	x	1	x	x
COc1ccccc1NC(=O)CON=C(N)CC(=O)NC1CCCCC1	-4	16	-2	-2	-5	55*	51*	46*
O=C(N/N=C/c1cc(Br)c(Br)o1)c1cccnc1	6	31*	31	9	16	35*	7	3
O=C(NCc1ccncc1)[C@@H]1CCCN1C(=O)[C@H]1CCCN1C(=O)c1cccc2ccccc12	x	10	13	x	x	2	x	x
COc1cc(/C=C2\CCCc3c2nc2ccccc2c3C(=O)O)cc(Br)c1O	0	-4	-332	0	-7	56*	97*	67*
COc1cccc(NC2=Nc3cccc4cccc2c34)c1	-5	-83	1	-18	-19	81*	55*	33*
O=[N+]([O-])c1ccc(/C=N\N2CCN(c3ccc(Cl)cc3)CC2)cc1	2	11	25	3	-1	3	x	x
N#Cc1ccc(-c2nc3ccc(Cl)cn3c2Cc2ccccc2C(F)(F)F)cc1	x	-6	-369	x	x	48*	55*	45*
CCOc1cc(OCC)cc(C(=O)N2CCC[C@H]2C(=O)N2CCC[C@H]2C(=O)NCc2ccccn2)c1	x	-10	18	x	x	-2	x	x
SMILES	SENP7 block	CendR NRP1 mod	SENP8 block-1	SENP8 block-2	SENP6 block	SENP1 FRET inh	SENP1 inh conf	SENP1 kinetic
Cc1nc2ccc(NS(=O)(=O)c3ccc(F)cc3F)cc2s1	4	-35	-11	4	-13	58*	37*	29
CCn1c(=O)c(C(=O)NCc2ccccc2OC)c(O)c2ccccc21	5	-12	-14	7	-13	3	x	x
O=C1CCCc2c1cc(C(=O)Nc1ccc(Br)cn1)c(=O)n2-c1ccccc1	-5	-4	-96	-4	6	70*	-10	-8
COc1ccc(Nc2cc(C)nc3ncnn23)cc1Cl	1	-9	7	9	-3	29*	35*	20
C[C@@H]1CN([C@@H](C)CO)C(=O)c2cc(Br)cnc2O[C@H]1CN(C)C(=O)c1ccccc1F	x	3	8	x	x	-2	x	x
COC(=O)c1c(NC(=O)c2ccccc2)sc(C(=O)c2ccccc2)c1C	3	3	20	-2	1	43*	24*	34*
CCn1c(N)nc2c1c(=O)n(C)c(=O)n2C	-4	15	26	1	-9	-1	x	x
COc1cccc(-c2c(-c3ccccc3OC)ncn2Cc2cccc(-c3ccccc3)c2)c1	x	-18	-13	x	x	-1	x	x
COC(=O)c1ccc(Cn2cc([N+](=O)[O-])cn2)cc1	8	8	2	-4	-8	0	x	x
COc1ccc(-c2nnc(C)c3nocc23)cc1	-1	-100	-4	-2	-3	37*	23	21
Cc1cc(C)c2cc(C#N)c(SCC(=O)Nc3cc(C)on3)nc2c1	2	-24	-61	-1	-6	50*	-14	6
CSc1nnc(C(C)(C)C)c(=O)n1/N=C/c1c(O)ccc2ccccc12	1	-14	17	-5	-4	33*	-7	3
N#C/C(=C\C=C\c1ccccc1[N+](=O)[O-])c1nc(-c2ccc3c(c2)OCO3)cs1	-1	-37	26	3	3	54*	4	13
COc1cc(O)c(C=Nc2ccccc2NS(=O)(=O)c2ccc(C)cc2)c(OC)c1	x	-8	12	x	x	51*	74*	67*
C=CCOc1ccc(C2NC(=S)NC3=C2CCc2ccccc23)cc1 (configuration not stated)	2	2	-196	4	-1	-12	x	x
COc1ccc(NC(C)=O)cc1NC(=O)c1c(C)noc1C	x	10	9	x	x	1	x	x
